# Measurements published in PubChem BioAssay AID624205 (Southern Research Specialized Biocontainment Screening …, 2012).
# Several values for one entry are separate records, joined by “and”; a condition that tells them apart may be missing. Identical values can stand only once. Results filed as inconclusive are left out. Activity calls are given as the source filed them.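 Rule for the calls: active = viability under 80% at one or more tested concentrations, counted as toxic; inconclusive = replicate runs disagree on the viability criterion; inactive = viability at or above 80% at every dose.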
# Test system: not listed separately
# Assay: viability loss in Vero kidney cells – cell-based, set 3, cytotoxicity control for PfM18AAP inhibitor project, dose response (AID 624205)
# Settings: Vero E6 viability, CellTiter-Glo luminescence, 72 h; at 50 µM (top of the series)
# Procedure, shortened: (§1)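 assay system = Vero E6 cells, viability assay | input = 3000 cells per well | doses = compound dose series in 2-fold dilution steps | technique = CellTiter-Glo luminescence for viable cell content | timing = 72 h compound exposure at 37 °C with 5% CO2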
row,SMILES,viability
1,Oc1cccc(CCNc2ccnc3ccccc23)c1O,93.2% (inactive)
2,CN(CCCc1ccc(O)c(O)c1)c1ccnc2ccccc12,88.4% (inactive)
3,CN(CCc1ccc(O)c(O)c1)c1ncnc2ccccc12,95.4% (inactive)
4,Cc1cccc2c(NCCc3ccc(O)c(O)c3)ccnc12,95.1% (inactive)
5,COc1ccc(CCN(C)c2cc(C)nc3ccccc23)cc1OC,80.7% (inactive)
6,CC(Cc1ccc(O)c(O)c1)Nc1ccnc2ccccc12 (stereo not given),83.9% (inactive)
7,CN(CCc1ccc(O)c(O)c1)c1ccnc2c(F)cccc12,86% (inactive)
8,Cc1cc(N(C)CCc2ccc(O)c(O)c2)c2ccccc2n1,89.8% (inactive)
9,Oc1ccc(CCCNc2c3c(nc4ccccc24)CCCC3)cc1O,92.3% (inactive)
10,COc1ccc(CCN(C)c2ncnc3ccccc23)cc1OC,85.7% (inactive)
11,COc1ccc(CCNC(=O)c2cc(C)ccc2N)cc1OC,95.6% (inactive)

# Test system: Vero E6 viability, CellTiter-Glo luminescence, 72 h
# Assay: as above
# Settings: not given
# Procedure, shortened: as §1
row,SMILES,CC50
1,COc1ccc(CCNc2ccnc3cc(Cl)ccc23)cc1OC,41.6 µM
2,COc1cc(Br)c(CCNc2ccnc3ccccc23)cc1OC,15.9 µM
3,COc1ccc(C2CCN(c3ccnc4ccccc34)CC2)cc1OC,23.7 µM
4,COc1ccc(CCCN(C)c2c3ccccc3nc3ccccc23)cc1OC,9.23 µM
5,CN(CCCc1ccc(O)c(O)c1)c1c2ccccc2nc2ccccc12,21.9 µM
6,COc1cc(Br)c(CCNc2c3c(nc4ccccc24)CCCC3)cc1OC,20.1 µM
7,Nc1c2ccccc2nc2ccccc12,10.3 µM
8,COc1cc(Br)c(CCNc2c3ccccc3nc3ccccc23)cc1OC,5.03 µM
9,CCN(CC)Cc1cc(Nc2ccnc3cc(Cl)ccc23)ccc1O,40.1 µM
10,CC(C)(CNc1ccnc2ccccc12)c1ccc(O)c(O)c1,15 µM
11,CCN(CCc1ccc(OC)c(OC)c1)c1c2ccccc2nc2ccccc12,15.4 µM
12,COc1ccc(CCN(C)c2c3ccccc3nc3ccccc23)cc1OC,12.9 µM and 9.77 µM
13,CCN(CCc1ccc(O)c(O)c1)c1c2ccccc2nc2ccccc12,34.6 µM
14,CCOc1ccc2nccc(N(C)CCc3ccc(OC)c(OC)c3)c2c1,41 µM
